Active and inactive are the calls of the source. The calls are words filed in the database; no cut-off is given here.
Experiments:
[1] = tested on: SCC-9; assay: Induction of apoptosis in human SCC-9 cells assessed as downregulation of Oct-4 gene expression at 32 uM by qRT-PCR analysis; assay type: functional, cell-based
[2] = tested on: CAL-27; assay: Induction of apoptosis in human CAL-27 cells assessed as downregulation of Oct-4 gene expression at 32 uM by qRT-PCR analysis; assay type: functional, cell-based
Outline: (§1)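 CAL27 cells were treated with test compounds at several concentrations. Relative expression of vimentin, E-cad, Nanog, Oct-4, Bax and BcL-2 was measured by qRT-PCR against vehicle-treated control cells.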

[3] = tested on: CAL-27; assay: Cell cycle arrest in human CAL-27 cells assessed as accumulation at G2/M phase at 32 uM incubated for 24 hrs by flow cytometry (reference value: 11.9 %); assay type: functional
[4] = tested on: SCC-9; assay: Induction of apoptosis in human SCC-9 cells assessed as downregulation of vimentin gene expression at 32 uM by qRT-PCR analysis; assay type: functional, cell-based
[5] = tested on: CAL-27; assay: Induction of apoptosis in human CAL-27 cells assessed as upregulation of E-cad gene expression at 16 uM by qRT-PCR analysis; assay type: functional, cell-based
Outline: (§2)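 CAL27 cells were treated with test agents at different concentrations. Relative mRNA levels of vimentin, E-cad, Nanog, Oct-4, Bax and Bcl-2 were then quantified by qRT-PCR as apoptosis, EMT and stemness markers.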

[6] = tested on: CAL-27; assay: Induction of apoptosis in human CAL-27 cells assessed as downregulation of Nanog gene expression at 16 uM by qRT-PCR analysis; assay type: functional, cell-based; outline: as §1
[7] = tested on: SCC-9; assay: Induction of apoptosis in human SCC-9 cells assessed as early apoptotic cells at 16.2 uM incubated for 24 hrs by Annexin V-FITC/PI staining based flow cytometric analysis (reference value: 2.8 %); assay type: functional
[8] = tested on: CAL-27; assay: Cell cycle arrest in human CAL-27 cells assessed as accumulation at G2/M phase at 16 uM incubated for 24 hrs by flow cytometry (reference value: 11.9 %); assay type: functional
[9] = tested on: CAL-27; assay: Induction of apoptosis in human CAL-27 cells assessed as late apoptotic cells at 32 uM incubated for 24 hrs by Annexin V-FITC/PI staining based flow cytometric analysis (reference value: 0.1 %); assay type: functional
Outline: (§3)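 CAL27 cells were treated with vehicle, doxorubicin or test compounds at 10–63 μM, and apoptosis was assessed by annexin V–FITC/PI staining with flow cytometry. Cells were scored as live, early apoptotic, late apoptotic or necrotic. The vehicle was DMSO (0.01%).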

[10] = tested on: SCC-9; assay: Induction of apoptosis in human SCC-9 cells assessed as upregulation of Bax gene expression at 32 uM by qRT-PCR analysis; assay type: functional, cell-based
[11] = tested on: SCC-9; assay: Induction of apoptosis in human SCC-9 cells assessed as late apoptotic cells at 16.2 uM incubated for 24 hrs by Annexin V-FITC/PI staining based flow cytometric analysis (reference value: 1.4 %); assay type: functional
[12] = tested on: SCC-9; assay: Cell cycle arrest in human SCC-9 cells assessed as accumulation at G0/G1 phase at 32.4 uM incubated for 24 hrs by flow cytometry (reference value: 70.8 %); assay type: functional
[13] = tested on: CAL-27; assay: Induction of apoptosis in human CAL-27 cells assessed as upregulation of E-cad gene expression at 32 uM by qRT-PCR analysis; assay type: functional, cell-based; outline: as §2
[14] = tested on: SCC-9; assay: Cell cycle arrest in human SCC-9 cells assessed as accumulation at G2/M phase at 16.2 uM incubated for 24 hrs by flow cytometry (reference value: 14.2 %); assay type: functional
[15] = tested on: CAL-27; assay: Cytotoxicity against human CAL-27 cells assessed as cell growth inhibition; assay type: functional, cell-based
Outline: (§4)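 Compounds were dissolved in sterile DMSO as 10 mg ml−1 stocks and tested for in vitro growth inhibition of human cancer cell lines. Doxorubicin was the standard drug and DMSO (0.01%) the vehicle control. IC50 values are reported as means.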

[16] = tested on: CAL-27; assay: Induction of apoptosis in human CAL-27 cells assessed as upregulation of Bax gene expression at 32 uM by qRT-PCR analysis; assay type: functional, cell-based; outline: as §2
[17] = tested on: SCC-9; assay: Induction of apoptosis in human SCC-9 cells assessed as late apoptotic cells at 32.4 uM incubated for 24 hrs by Annexin V-FITC/PI staining based flow cytometric analysis (reference value: 1.4 %); assay type: functional
[18] = tested on: SCC-9; assay: Induction of apoptosis in human SCC-9 cells assessed as downregulation of Nanog gene expression at 16 uM by qRT-PCR analysis; assay type: functional, cell-based
[19] = tested on: SCC-9; assay: Induction of apoptosis in human SCC-9 cells assessed as upregulation of E-cad gene expression at 32 uM by qRT-PCR analysis; assay type: functional, cell-based
[20] = tested on: SCC-9; assay: Cell cycle arrest in human SCC-9 cells assessed as accumulation at S phase at 32.4 uM incubated for 24 hrs by flow cytometry (reference value: 14.4 %); assay type: functional
[21] = tested on: MCF7; assay: Cytotoxicity against human MCF7 cells assessed as cell growth inhibition; assay type: functional, cell-based; outline: as §4
[22] = tested on: SCC-9; assay: Induction of apoptosis in human SCC-9 cells assessed as upregulation of Bax gene expression at 16 uM by qRT-PCR analysis; assay type: functional, cell-based
[23] = tested on: SCC-9; assay: Cell cycle arrest in human SCC-9 cells assessed as accumulation at G0/G1 phase at 16.2 uM incubated for 24 hrs by flow cytometry (reference value: 70.8 %); assay type: functional
[24] = tested on: CAL-27; assay: Induction of apoptosis in human CAL-27 cells assessed as early apoptotic cells at 16 uM incubated for 24 hrs by Annexin V-FITC/PI staining based flow cytometric analysis (reference value: 0.1 %); assay type: functional; outline: as §3
[25] = tested on: SCC-9; assay: Induction of apoptosis in human SCC-9 cells assessed as necrotic cells at 32.4 uM incubated for 24 hrs by Annexin V-FITC/PI staining based flow cytometric analysis (reference value: 0.1 %); assay type: functional

With `COc1ccc(-c2csc(NC(=O)CN3CCN(Cc4c(O)c(OC)c(O)c5c4C(=O)OC4C5O[C@H](CO)[C@@H](O)[C@@H]4O)CC3)n2)cc1` (stereo not given in full) as the molecule, how does the Activity [1] read?
The Activity was “Active”.

What about the Activity [2] of the same molecule?
Its Activity is “Active”.

What about the Activity [3] of the same molecule?
The Activity was 9.4%.

What about the Activity [4] of the same molecule?
The Activity was “Active”.

And the Activity [5]?
Its Activity is “Active”.

What about the Activity [6] of the same molecule?
The Activity was “Active”.

What about the Activity [7] of the same molecule?
The Activity was 6.2%.

What about the Activity [8] of the same molecule?
Its Activity is 12.3%.

What about the Activity [9] of the same molecule?
The Activity was 4.3%.

And the Activity [10]?
The Activity was “Active”.

What about the Activity [11] of the same molecule?
Its Activity is 40.8%.

What about the Activity [12] of the same molecule?
Its Activity is 77.6%.

What about the Activity [13] of the same molecule?
Its Activity is “Active”.

And the Activity [14]?
The Activity was 10.6%.

And the IC50 [15]?
The IC50 was 16 µM.

What about the Activity [16] of the same molecule?
Its Activity is “Active”.

And the Activity [17]?
Its Activity is 17.5%.

And the Activity [18]?
The Activity was “Active”.

What about the Activity [19] of the same molecule?
Its Activity is “Active”.

What about the Activity [20] of the same molecule?
The Activity was 12.4%.

And the IC50 [21]?
Its IC50 is > 100 µM.

What about the Activity [22] of the same molecule?
Its Activity is “Active”.

And the Activity [23]?
The Activity was 71.4%.

What about the Activity [24] of the same molecule?
The Activity was 2.7%.

And the Activity [25]?
Its Activity is 33.8%.

— ChEMBL document CHEMBL5108039, “Piperazine tethered bergenin heterocyclic hybrids: design, synthesis, anticancer activity, and molecular docking studies” (RSC Med Chem, 2022)
